Data set [1] has as its system L6. The experiment in a line: Inhibition of cholesterol synthesis in rat L6 cells. The data set is classed as functional, cell-based.
Data set [2] concerns Cavia porcellus. The experiment in a line: Reduction of LDL level in chow fed Hartley guinea pig serum at 10 mg/kg/day, po for 7 days relative to rosuvastatin. It counts as functional, Hartely. Set-up: scale not given: the % may be the effect or the level left. To be noted: in the assay text read “20 mg/kg/day” for “10 mg/kg/day”. The essentials:
(§1)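 Male Hartley guinea pigs (300–500 g) on chow diet 5025, acclimated ≥1 week; vehicle or compound suspension by daily oral gavage at 10 or 20 mpk (n = 8/group) for 7 days; sacrificed 2 h after final dose; LDL cholesterol as mean % change from vehicle group.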

Data set [3] relates to Syrian golden hamster. The experiment in a line: Inhibition of cholesterol synthesis in Golden Syrian hamster blood at 10 mg/kg, po after 4 to 6 hrs relative to control. The data set is classed as functional. To be noted: Mesocricetus auratus, read-out: Inhibition. A digest of the protocol:
(§2)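 Hamsters on chow with 2.5% cholestyramine from 3 days prior; oral gavage of vehicle or compound (10 mpk), n = 8/group. At 2 h (2–4 h arm) or 4 h (4–6 h arm) postdose, i.p. 80 µCi 14C sodium acetate in 0.9% NaCl; euthanized 2 h later, cardiac blood, plasma saponified and extracted, 14C cholesterol counted; % change vs untreated controls.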

Data set [4] deals with Syrian golden hamster. Description: Inhibition of cholesterol synthesis in Goldern Syrian hamster blood at 10 mg/kg, po after 2 to 4 hrs relative to control. It counts as functional. To be noted: Mesocricetus auratus, read-out: Inhibition. The essentials:
as §2

Data set [5] concerns Hepatocyte. The experiment in a line: Inhibition of cholesterol synthesis in rat hepatocytes. It counts as functional, cell-based. A digest of the protocol:
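Frozen rat hepatocytes on collagen-coated wells, 10^5 cells/well, grown 24 h in DMEM/10% FBS/10 mM HEPES. Compound preincubation 4 h, then 1 µCi/mL 14C acetic acid for 4 h more.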

Data set [6] relates to Hepatocyte. The experiment in a line: Ratio of IC50 for cholesterol synthesis in rat myocytes to rat hepatocytes. The data set is classed as functional.
For data set [7], the system named is Cavia porcellus. The experiment in a line: Reduction of LDL level in po dosed Hartley guinea pig plasma after 7 days. It counts as functional. To be noted: Hartely, 168 h.
Data set [8] addresses T1, 3-hydroxy-3-methylglutaryl-coenzyme A reductase (Rattus norvegicus, UniProt P51639).
T1 sequence (P51639 whole entry): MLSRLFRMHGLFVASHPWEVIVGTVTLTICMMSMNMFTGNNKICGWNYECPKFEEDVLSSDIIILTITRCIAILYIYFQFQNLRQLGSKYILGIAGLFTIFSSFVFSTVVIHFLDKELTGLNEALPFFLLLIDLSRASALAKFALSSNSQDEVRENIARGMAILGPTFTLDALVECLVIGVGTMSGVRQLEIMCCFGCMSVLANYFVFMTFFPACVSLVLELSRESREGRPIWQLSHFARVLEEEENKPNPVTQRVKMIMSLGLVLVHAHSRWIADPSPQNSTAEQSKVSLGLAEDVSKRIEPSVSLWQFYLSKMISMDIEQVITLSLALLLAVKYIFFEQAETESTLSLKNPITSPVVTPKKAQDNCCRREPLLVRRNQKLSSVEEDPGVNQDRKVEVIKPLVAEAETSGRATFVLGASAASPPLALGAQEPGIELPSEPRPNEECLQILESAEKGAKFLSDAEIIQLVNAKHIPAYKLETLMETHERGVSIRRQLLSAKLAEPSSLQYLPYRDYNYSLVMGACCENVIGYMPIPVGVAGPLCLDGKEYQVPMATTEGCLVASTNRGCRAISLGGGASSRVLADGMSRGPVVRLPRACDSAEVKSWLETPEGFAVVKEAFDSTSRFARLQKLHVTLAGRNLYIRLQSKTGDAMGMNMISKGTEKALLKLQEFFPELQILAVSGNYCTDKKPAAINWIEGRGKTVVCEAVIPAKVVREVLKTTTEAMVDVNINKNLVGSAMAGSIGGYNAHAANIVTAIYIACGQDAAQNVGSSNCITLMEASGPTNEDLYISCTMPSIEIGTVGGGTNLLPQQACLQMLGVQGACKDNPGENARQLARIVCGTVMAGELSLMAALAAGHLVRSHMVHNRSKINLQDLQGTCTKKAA
The experiment in a line: Inhibition of HMG-CoA reductase in Sprague-Dawley rat liver microsomes. Set-up: species or system Microsome. A digest of the protocol:
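Rat liver microsomes (35 µg/mL) in 100 mM NaH2PO4, 10 mM imidazole, 10 mM EDTA, preincubated with compound in DMSO 0.5 h on ice; 14C-HMG-CoA (0.024 µCi) with 15 mM NADPH and 25 mM DTT added, 0.75 h at 37 °C. Stopped with HCl, lactonized to mevalonolactone, anion-exchange resin separation, scintillation counting; IC50 by curve fit.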

The nature of data set [9]: Lipophilicity, log P of the compound. The note with it: octanol/water. It counts as physicochemical.
Data set [10] has as its system Cavia porcellus. The experiment in a line: Reduction of LDL level in chow fed Hartley guinea pig serum at 20 mg/kg/day, po for 7 days relative to rosuvastatin. The data set is classed as functional, Hartely. Also noted: scale not given: the % may be the effect or the level left. A digest of the protocol:
as §1

Turning to `CC(C)c1c(C(=O)N(C)[C@H](C)c2ccccc2)nn(-c2ccc(F)cc2)c1CC[C@@H](O)C[C@@H](O)CC(=O)[O-].[Na+]`, the IC50 in data set [1] worked out at 1.9 µM; in data set [5] it was 0.0003 µM. Besides, the Activity in [2] is given as -11%. Further, in data set [3], the Percent change in cholesterol synthesis vs control at 10 mg/kg is -10%. Besides, the % change in cholesterol synthesis vs control at 10 mg/kg in [4] was -62%.

Turning to `CC[C@H](C)C(=O)O[C@H]1C[C@H](O)C=C2C=C[C@H](C)[C@H](CC[C@@H](O)C[C@@H](O)CC(=O)O)[C@H]21` [PRAVASTATIN], the results for the half-maximal inhibitory concentration (IC50) in [1], in [8] and in data set [5] were 7.6 µM, 0.013 µM and 0.017 µM, respectively. In data set [6], the “Ratio IC50” value is reported as 450. The compound also came in with an ED50 in data set [7] of 100 mg/kg. For the same compound, the LogP in [9] is recorded as -0.67.

For `CC(C)c1nc(N(C)S(C)(=O)=O)nc(-c2ccc(F)cc2)c1/C=C/[C@@H](O)C[C@@H](O)CC(=O)O` [ROSUVASTATIN], the IC50 in data set [1] stood at 0.25 µM; in [8], 0.0031 µM; in data set [5], 0.0003 µM. Further, in data set [6], the “Ratio IC50” value was determined as 830. For the same compound, the Activity in data set [10] was -42%. In data set [7], the ED50 was 9.3 mg/kg. Moreover, the Percent change in cholesterol synthesis vs control at 10 mg/kg in [3] is -46%. Moreover, the % change in cholesterol synthesis vs control at 10 mg/kg in data set [4] is -76%.

(Values after ChEMBL document CHEMBL1140700, “Substituted pyrazoles as hepatoselective HMG-CoA reductase inhibitors: discovery of (3R,5R)-7-[2-(4-fluoro-phenyl)-4-isopropyl-5-(4-methyl-benzylcarbamoyl)-2H-pyrazol-3-yl]-3,5-dihydroxyheptanoic acid (PF-3052334) as a candidate for the treatment of hypercholesterolemia” (J Med Chem, 2008).)
